# Experimental data from PMC6459016 (Journal of computer-aided molecular design, 2019).
# Read-outs that look alike come from different tables or passages of the source.
# What was measured:
# [1] = Rat liver microsome stability; format: in vitro ADME; conditions: 37 °C, NADPH
# [2] = Kinetic aqueous solubility; format: physicochemical; conditions: kinetic aqueous solubility in PBS 7.4 buffer from a 10 mM DMSO stock
# [3] = Stirring double-sink PAMPA permeability; format: in vitro ADME; conditions: in-house at NCATS
# Outline: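 Effective permeability was measured by passive diffusion in a stirring double-sink PAMPA. Sample preparation, analysis and data processing were fully automated.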
# recombinant human GALK1 [4] = target: T1, recombinant human GALK1 (Homo sapiens, UniProt P51570); experiment: GALK1 inhibition assay; format: biochemical; conditions: for IC50: luminescence GALK1-ATP-depletion assay, ATP 35 μM, galactose 100 μM; for MR (maximal % inhibition): maximal % inhibition at 57 μM compound
# Outline: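 Recombinant human GALK1 was run in 1536-well format against test compound at 6 doses (3 nM – 57 μM). Reactions were started with ATP (35 μM) and galactose (100 μM), both near their K_M under these conditions. Remaining ATP was read by Kinase-Glo luminescence. Normalized concentration-response data were fitted to a four-parameter logistic to give IC50 and efficacy (maximal response).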
# recombinant human GALK1 [5] = target: T1, recombinant human GALK1; conditions: cited from earlier work
# T1 sequence (P51570 whole entry): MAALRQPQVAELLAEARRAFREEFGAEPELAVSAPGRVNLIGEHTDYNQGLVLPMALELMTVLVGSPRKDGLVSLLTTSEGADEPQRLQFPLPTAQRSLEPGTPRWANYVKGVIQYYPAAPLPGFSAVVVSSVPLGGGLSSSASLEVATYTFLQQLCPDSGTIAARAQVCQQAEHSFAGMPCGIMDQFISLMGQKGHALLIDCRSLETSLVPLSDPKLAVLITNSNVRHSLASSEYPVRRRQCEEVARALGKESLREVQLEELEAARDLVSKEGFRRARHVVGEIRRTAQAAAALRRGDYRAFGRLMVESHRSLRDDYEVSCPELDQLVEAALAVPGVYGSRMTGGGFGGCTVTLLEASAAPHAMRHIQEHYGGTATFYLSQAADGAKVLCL
Microsomal T1/2 [1],Solubility [2],Permeability [3],IC50 (recombinant human GALK1 [4]),MR (maximal % inhibition) (recombinant human GALK1 [4]),Structure (SMILES),IC50 (recombinant human GALK1 [5]; GALK1),Mode of inhibition (recombinant human GALK1 [5]; with respect to ATP and galactose substrate)
1.6 m,54.1 Ug/ml,674.5 ×10⁻⁶ cm/s,15.7 µM,84.5%,COc1ccc(S(=O)(=O)Nc2cnccc2C(=O)Nc2nc(-c3ccccc3)cs2)cc1 [C8],,
1.6 m,57.0 Ug/ml,313.5 ×10⁻⁶ cm/s,44.5 µM,62.5%,O=C(Nc1nc(-c2ccccc2)cs1)c1ccncc1NS(=O)(=O)c1ccc(N2CCCC2=O)cc1 [C10],,
,,,,,O=C1CCCC2=C1C(c1[nH]ncc1Cl)N=C(Nc1nc3ccccc3o1)N2 (stereo not shown) [NCGC00238624],4.7 µM,competitive with respect to ATP and uncompetitive to galactose substrate
15.0 m,< 1.0 Ug/ml,82.2 ×10⁻⁶ cm/s,15.9 µM,92.9%,Cc1ccc(S(=O)(=O)Nc2cc(C(F)(F)F)ccc2C(=O)Nc2nc(-c3ccccc3)cs2)cc1 [C3],,
17.0 m,9.4 Ug/ml,724.3 ×10⁻⁶ cm/s,14 µM,83.5%,Cc1ccc(S(=O)(=O)Nc2cnccc2C(=O)Nc2nc(-c3ccccc3)cs2)cc1 [C2],,
2.6 m,< 1.0 Ug/ml,35.6 ×10⁻⁶ cm/s,14 µM,81.0%,Cc1ccc(-c2csc(NC(=O)c3ccccc3NS(=O)(=O)c3ccc(C)cc3)n2)cc1 [C6],,
,50.0 Ug/ml,1064.7 ×10⁻⁶ cm/s,11.1 µM,90.3%,Cc1ccccc1S(=O)(=O)Nc1cnccc1C(=O)Nc1nc(-c2ccccc2)cs1 [C7],,
6.3 m,< 1.0 Ug/ml,30.1 ×10⁻⁶ cm/s,11.1 µM,75.9%,COc1ccc(-c2csc(NC(=O)c3ccccc3NS(=O)(=O)c3ccc(C)cc3)n2)cc1 [C5],,
13.0 m,<1.0 Ug/ml,< 5.0 ×10⁻⁶ cm/s,22.2 µM,89.3%,Cc1ccc(S(=O)(=O)Nc2cc(Cl)c(Cl)cc2C(=O)Nc2nc(-c3ccccc3)cs2)cc1 [C4],,
2.0 m,< 1.0 Ug/ml,< 1.0 ×10⁻⁶ cm/s,17.7 µM,88.5%,O=C(Nc1nc(-c2ccccc2)cs1)c1ccncc1NS(=O)(=O)c1ccc(-c2ccccc2)cc1 [C9],,
